Results: ChEMBL document CHEMBL1127449, “An investigation of desferrithiocin metabolism” (J Med Chem, 1994)

What was measured:
Assay type in all cases: ADME
[1] = Tested for the half life period at the pH of 2.5; details: pH 2.5
Summary of the method: (§1)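 Hydrolysis followed by HPLC at 37 °C: 2 mM solutions in phosphate mobile phase B with 4 mM 2,6-lutidine as internal standard, pH set to 2.5 or 7.2 with HCl or KOH. Reverse-phase gradient of acetonitrile/mobile phase B, detection at 250 nm. Half-life derived from disappearance over time. For fast pH 7.2 conversion, acidic solution brought to 7.2 then back to 2.5 (<1 min).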

[2] = Tested for the half life period at the pH of 7.2; details: pH 7.2; summary of the method: as §1
[3] = Tested for the half life period at the pH of 7.2; Stable; details: pH 7.2; summary of the method: as §1
[4] = Tested for the half life period at the pH of 2.5; Stable; details: pH 2.5; summary of the method: as §1

half-life [1] [h] | half-life [2] [min] | T1/2 [3] | T1/2 [4] | T1/2 [1] [h] | Molecule
4.18 | < 1 |  |  |  | N[C@@H](CSC(=O)c1ccccc1O)C(=O)O
 |  | Stable | Stable |  | O=C(N[C@@H](CS)C(=O)O)c1ccccc1O
8.74 |  | Stable |  |  | O=C(O)[C@@H]1CSC(c2ncccc2O)=N1
31.7 |  | Stable |  |  | O=C(O)[C@@H]1CSC(c2ccccc2O)=N1
18.6 |  | Stable |  |  | C[C@]1(C(=O)O)CSC(c2ncccc2O)=N1 [DESFERRITHIOCIN]
 |  | Stable |  | > 480 | deaza-desmethyl-DFT complex with iron (III)
